Key:
[1] = molecular target: T1, Bromodomain-containing protein 4 (Homo sapiens, UniProt O60885); experiment: Displacement of biotinylated acetylated peptide from recombinant human partial length BRD4 long isoform bromodomain 1/2 (N44 to E460 residues) expressed in Escherichia coli BL21 measured after 1 hr by Bromoscan method
MV4-11 = experiment: Cytotoxicity against human MV411 cells after 72 hrs by CellTiter-Glo assay; assay type: functional, cell-based; settings: MV4-11, 72 h
[2] = molecular target: T2, Bromodomain testis-specific protein (Homo sapiens, UniProt Q58F21); experiment: Displacement of biotinylated acetylated peptide from recombinant human partial length BRDT isoform b bromodomain 1 (N21 to E137 residues) expressed in Escherichia coli BL21 measured after 1 hr by Bromoscan method
Mus musculus [3] = experiment: (§1) AUC (0 to infinity) in CD-1 mouse at 10 mg/kg, po; assay type: ADME, organism-based; design: dose 10 mg/kg, time infinity, route oral; settings: mouse, in vivo, BLD = below limit of detection
Summary of the method: (§2)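 CD-1 mice (n = 3) received a single oral dose of 10 mg/kg. Plasma drug levels were followed over time to derive AUC0–∞, t1/2 and oral bioavailability (F%), the last relative to the iv arm.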

[4] = molecular target: T3, Bromodomain-containing protein 3 (Homo sapiens, UniProt Q15059); experiment: Displacement of biotinylated acetylated peptide from recombinant human partial length BRD3 bromodomain 1/2 (P24 to P416 residues) expressed in Escherichia coli BL21 measured after 1 hr by Bromoscan method
T3 sequence (Q15059 whole entry, the tested form may be a part): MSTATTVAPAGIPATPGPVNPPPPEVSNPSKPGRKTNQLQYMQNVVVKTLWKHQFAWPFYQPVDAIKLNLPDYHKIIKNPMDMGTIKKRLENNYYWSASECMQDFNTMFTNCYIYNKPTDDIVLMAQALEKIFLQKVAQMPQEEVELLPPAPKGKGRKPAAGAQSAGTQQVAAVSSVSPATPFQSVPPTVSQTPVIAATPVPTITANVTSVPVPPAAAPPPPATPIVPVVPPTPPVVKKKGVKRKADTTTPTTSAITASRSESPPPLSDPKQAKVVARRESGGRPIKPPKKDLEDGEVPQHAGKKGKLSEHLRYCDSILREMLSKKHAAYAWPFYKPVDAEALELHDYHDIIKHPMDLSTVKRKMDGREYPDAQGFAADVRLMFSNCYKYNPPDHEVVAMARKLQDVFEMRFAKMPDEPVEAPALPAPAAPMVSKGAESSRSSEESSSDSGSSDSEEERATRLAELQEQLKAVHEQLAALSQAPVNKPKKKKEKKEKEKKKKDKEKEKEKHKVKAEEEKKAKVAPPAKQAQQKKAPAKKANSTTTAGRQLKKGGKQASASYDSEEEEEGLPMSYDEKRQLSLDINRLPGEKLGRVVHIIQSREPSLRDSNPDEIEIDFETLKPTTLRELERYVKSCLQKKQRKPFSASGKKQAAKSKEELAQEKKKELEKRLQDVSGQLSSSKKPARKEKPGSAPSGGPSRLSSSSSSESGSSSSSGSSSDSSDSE

[5] = molecular target: T3, Bromodomain-containing protein 3; experiment: Displacement of biotinylated acetylated peptide from recombinant human partial length BRD3 bromodomain 1 (P24 to E144 residues) expressed in Escherichia coli BL21 measured after 1 hr by Bromoscan method
[6] = molecular target: T1, Bromodomain-containing protein 4; experiment: Displacement of biotinylated acetylated peptide from recombinant human partial length BRD4 long isoform bromodomain 1 (N44 to E168 residues) expressed in Escherichia coli BL21 measured after 1 hr by Bromoscan method
[7] = molecular target: T3, Bromodomain-containing protein 3; experiment: Displacement of biotinylated acetylated peptide from recombinant human partial length BRD3 bromodomain 2 (G306 to P416 residues) expressed in Escherichia coli BL21 measured after 1 hr by Bromoscan method
[8] = molecular target: T2, Bromodomain testis-specific protein; experiment: Displacement of biotinylated acetylated peptide from recombinant human partial length BRDT isoform b bromodomain 1/2 (N21 to E382 residues) expressed in Escherichia coli BL21 measured after 1 hr by Bromoscan method
[9] = molecular target: T2, Bromodomain testis-specific protein; experiment: Displacement of biotinylated acetylated peptide from recombinant human partial length BRDT isoform b bromodomain 2 (K250 to E382 residues) expressed in Escherichia coli BL21 measured after 1 hr by Bromoscan method
[10] = molecular target: T1, Bromodomain-containing protein 4; experiment: Displacement of biotinylated acetylated peptide from recombinant human partial length BRD4 long isoform bromodomain 2 (K333 to E460 residues) expressed in Escherichia coli BL21 measured after 1 hr by Bromoscan method
[11] = molecular target: T4, Bromodomain-containing protein 2 (Homo sapiens, UniProt P25440); experiment: Displacement of biotinylated acetylated peptide from recombinant human partial length BRD2 isoform 1 bromodomain 1 (K71 to N194 residues) expressed in Escherichia coli BL21 measured after 1 hr by Bromoscan method
T4 sequence (P25440 whole entry, the tested form may be a part, canonical isoform): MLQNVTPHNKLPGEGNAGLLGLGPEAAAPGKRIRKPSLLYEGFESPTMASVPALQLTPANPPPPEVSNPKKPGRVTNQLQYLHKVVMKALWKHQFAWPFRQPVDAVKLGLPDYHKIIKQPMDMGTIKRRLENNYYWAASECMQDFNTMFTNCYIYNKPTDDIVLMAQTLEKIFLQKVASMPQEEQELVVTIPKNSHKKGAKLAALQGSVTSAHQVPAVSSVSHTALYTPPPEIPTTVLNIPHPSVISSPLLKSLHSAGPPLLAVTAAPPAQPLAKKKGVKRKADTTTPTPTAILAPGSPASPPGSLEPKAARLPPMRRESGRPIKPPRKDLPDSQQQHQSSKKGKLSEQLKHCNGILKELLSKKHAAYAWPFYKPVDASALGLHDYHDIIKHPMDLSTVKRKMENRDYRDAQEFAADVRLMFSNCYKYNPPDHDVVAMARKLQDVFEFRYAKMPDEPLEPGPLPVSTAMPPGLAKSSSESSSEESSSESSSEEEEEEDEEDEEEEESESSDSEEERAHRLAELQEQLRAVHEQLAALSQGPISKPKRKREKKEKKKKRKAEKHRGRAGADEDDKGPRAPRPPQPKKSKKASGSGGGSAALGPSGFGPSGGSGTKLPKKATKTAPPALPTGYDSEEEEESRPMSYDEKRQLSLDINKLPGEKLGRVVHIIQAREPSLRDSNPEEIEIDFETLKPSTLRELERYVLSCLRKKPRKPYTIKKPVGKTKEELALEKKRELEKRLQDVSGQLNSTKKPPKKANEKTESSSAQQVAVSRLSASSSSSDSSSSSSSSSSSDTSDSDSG

[12] = molecular target: T4, Bromodomain-containing protein 2; experiment: Displacement of biotinylated acetylated peptide from recombinant human partial length BRD2 isoform 1 bromodomain 1/2 (K71 to D455 residues) expressed in Escherichia coli BL21 measured after 1 hr by Bromoscan method
[13] = molecular target: T4, Bromodomain-containing protein 2; experiment: Displacement of biotinylated acetylated peptide from recombinant human partial length BRD2 isoform 1 bromodomain 2 (E348 to D455 residues) expressed in Escherichia coli BL21 measured after 1 hr by Bromoscan method
[14] = Volume of distribution at steady state in CD-1 mouse at 2 mg/kg, iv measured; assay type: ADME, organism-based; settings: in vivo, read-out: Vdss
[15] = as §1; assay type: ADME, organism-based; design: dose 10 mg/kg, time infinity, route oral; settings: CD-1, mouse, in vivo; summary of the method: as §2
Mus musculus [16] = experiment: Cmax in CD-1 mouse at 2 mg/kg, iv measured after 5 mins; assay type: ADME, organism-based; design: dose 2 mg/kg, route intravenous; settings: in vivo
[17] = Half life in CD-1 mouse at 10 mg/kg, po; assay type: ADME, organism-based; settings: in vivo; summary of the method: as §2
[18] = Plasma clearance in CD-1 mouse at 2 mg/kg, iv; assay type: ADME, organism-based
Mus musculus [19] = experiment: Oral bioavailability in CD-1 mouse at 10 mg/kg; assay type: ADME, organism-based; settings: in vivo; summary of the method: as §2
[20] = AUC (0 to infinity) in CD-1 mouse at 2 mg/kg, iv; assay type: ADME, organism-based; design: dose 2 mg/kg, time infinity, route intravenous; settings: in vivo
[21] = Half life in CD-1 mouse at 2 mg/kg, iv; assay type: ADME, organism-based; settings: in vivo

Structure (SMILES)	Kd [1]	IC50 (MV4-11)	also measured
Cc1noc(C)c1-c1ccc2nc(N3CCN(CCN(C)C)CC3)nc(N3CCCC3c3ccccc3)c2c1 (stereo not drawn)	250 nM	2540 nM	–
Cc1noc(C)c1-c1ccc2nc(-n3cc(CCO)cn3)nc(NCc3cccc(Cl)c3)c2c1	–	3080 nM	–
Cc1noc(C)c1-c1ccc2nc(N3CCN(CCN(C)C)CC3)nc(NCc3cccc(Cl)c3)c2c1	56 nM	660 nM	–
Cc1noc(C)c1-c1ccc2nc(C(=O)NCc3cccnc3)nc(NCc3cccc(Cl)c3)c2c1	56 nM	1430 nM	–
Cc1cc(-c2ccc3nc(N4CCN(CCN(C)C)CC4)nc(NCc4cccc(Cl)c4)c3c2)cnc1O	310 nM	1130 nM	–
Cc1ccc(NC(=O)c2nc(NCc3cccc(Cl)c3)c3cc(-c4c(C)noc4C)ccc3n2)cn1	620 nM	4520 nM	–
CNc1nc(NCc2cccc(Cl)c2)c2cc(-c3c(C)noc3C)ccc2n1	–	3590 nM	–
CN(C)CCN1CCN(c2nc(NCc3cccc(Cl)c3)c3cc(-c4ccc(=O)n(C)c4)ccc3n2)CC1	44 nM	540 nM	Kd [2]: 20 nM; AUC (Mus musculus [3]): Bld; Kd [4]: 20 nM; Kd [5]: 21 nM; Kd [6]: 18 nM; Kd [7]: 21 nM; Kd [8]: 67 nM; Kd [9]: 160 nM; Kd [10]: 50 nM; Kd [11]: 33 nM; Kd [12]: 27 nM; Kd [13]: 24 nM
Cc1noc(C)c1-c1ccc2nc(N3CCN(CCN(C)C)CC3)nc(Nc3ccc(Cl)cc3)c2c1	2600 nM	1510 nM	–
Cc1noc(C)c1-c1ccc2nc(-c3cnn(CCO)c3)nc(N3CCOCC3c3ccccc3)c2c1 (stereo not drawn)	66 nM	–	Vd [14]: 1.7 L/kg; AUC(0-inf) [15]: 4490 ng·h/mL; Cmax (Mus musculus [16]): 1690 ng/mL; half-life [17]: 2.1 h; clearance [18]: 19.8 mL/min/kg; F (Mus musculus [19]): 51%; AUC(0-inf) [20]: 1760 ng·h/mL; half-life [21]: 3.1 h
Cc1noc(C)c1-c1ccc2nc(N3CCN(CCN(C)C)CC3)nc(NCc3ccc(Cl)cc3)c2c1	520 nM	3480 nM	–
Cc1noc(C)c1-c1ccc2nc(N3CCN(CCN(C)C)CC3)nc(N[C@@H](CO)c3ccccc3)c2c1	130 nM	2100 nM	–
Cc1noc(C)c1-c1ccc2nc(N3CCN(CC(=O)N(C)C)CC3)nc(NCc3cccc(Cl)c3)c2c1	73 nM	1730 nM	–
Cc1nocc1-c1ccc2nc(N3CCN(CCN(C)C)CC3)nc(NCc3cccc(Cl)c3)c2c1	360 nM	2970 nM	–
CNC(=O)Cn1cc(-c2nc(NCc3cccc(Cl)c3)c3cc(-c4c(C)noc4C)ccc3n2)cn1	–	1010 nM	–
Cc1noc(C)c1-c1ccc2nc(C(=O)Nc3cnn(C)c3)nc(NCc3cccc(Cl)c3)c2c1	290 nM	3590 nM	–
Cc1noc(C)c1-c1ccc2nc(N3CCN(CCC(C)C)CC3)nc(NCc3cccc(Cl)c3)c2c1	980 nM	6890 nM	–
Cc1noc(C)c1-c1ccc2nc(N3CCN(CCN(C)C)CC3)nc(NCc3ccccc3Cl)c2c1	85 nM	1250 nM	–
Cc1noc(C)c1-c1ccc2nc(N3CCN(CCN(C)C)CC3)nc(NCc3cc(Cl)ccn3)c2c1	110 nM	1600 nM	–
Cc1noc(C)c1-c1ccc2nc(-c3cnn(CC(N)=O)c3)nc(NCc3cccc(Cl)c3)c2c1	130 nM	660 nM	–
Cc1noc(C)c1-c1ccc2nc(N3CCN(CCN(C)C)CC3)nc(NC(C)c3cccc(Cl)c3)c2c1 (stereo not drawn)	270 nM	4350 nM	–
Cc1noc(C)c1-c1ccc2nc(N3CCN(C(=O)CN(C)C)CC3)nc(NCc3cccc(Cl)c3)c2c1	30 nM	1230 nM	–
Cc1noc(C)c1-c1ccc2nc(-c3cnn(CCN(C)C)c3)nc(NCc3cccc(Cl)c3)c2c1	56 nM	1330 nM	–
Cc1noc(C)c1-c1ccc2nc(N3CCN(CCN(C)C)CC3)nc(N3CCOCC3c3ccccc3)c2c1 (stereo not drawn)	–	1830 nM	–
Cc1noc(C)c1-c1ccc2nc(-c3ccc(CO)nc3)nc(NCc3cccc(Cl)c3)c2c1	–	2640 nM	–
Cc1noc(C)c1-c1ccc2nc(C(=O)N3CCN(CCN(C)C)CC3)nc(NCc3cccc(Cl)c3)c2c1	570 nM	4710 nM	–
Cc1noc(C)c1-c1ccc2nc(N3CCN(CCO)CC3)nc(NCc3cccc(Cl)c3)c2c1	56 nM	1670 nM	–

Source: ChEMBL document CHEMBL4261601, “Discovery and lead identification of quinazoline-based BRD4 inhibitors” (Bioorg Med Chem Lett, 2018)
